Test results from ChEMBL document CHEMBL3526090, “Pharmacokinetic mechanism involved in the prolonged high retention of laninamivir in mouse respiratory tissues after intranasal administration of its prodrug laninamivir octanoate” (Drug Metab Dispos, 2013).
Converted amounts (≈) assume the structure as drawn. Values belong to the compound of their own block, whether it stands above or below them.

Experiments:
[1] = Cmax in BALB/cAnNCrlCrlj mouse epithelial lining fluid at 0.5 umol/kg administered intranasally; type: ADME, tissue-based; parameters: dose 0.5 umol/kg, route nasal; conditions: inhaled or intranasal
How it was run: (§1)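 Female BALB/c mice (7 weeks old) received a single intranasal dose of 0.5 μmol/kg at 2.5 ml/kg, with N=3–4 per time point up to 24 h. Plasma, BAL fluid (3 × 1 ml PBS pH 7.4) and lung homogenate were taken, and AEBSF was added to a final 5 mM. LO and laninamivir were measured by LC-MS/MS. ELF levels were corrected using the urea ratio between plasma and BAL. Non-compartmental analysis on mean concentrations gave Cmax/Tmax by observation, t1/2 from ≥3 terminal log points, and AUClast by the trapezoidal method.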

Lung [2] = assay: Cmax in BALB/cAnNCrlCrlj mouse lung at 0.5 umol/kg administered intranasally; type: ADME; parameters: dose 0.5 umol/kg, route nasal; conditions: in vivo, inhaled_or_intranasal; how it was run: as §1
[3] = Cmax in BALB/cAnNCrlCrlj mouse plasma at 0.5 umol/kg administered intranasally; type: ADME, cell-free; parameters: dose 0.5 umol/kg, route nasal; conditions: inhaled or intranasal; how it was run: as §1
[4] = Tmax in BALB/cAnNCrlCrlj mouse epithelial lining fluid at 0.5 umol/kg administered intranasally; type: ADME, tissue-based; conditions: inhaled or intranasal; how it was run: as §1
[5] = Tmax in BALB/cAnNCrlCrlj mouse lung at 0.5 umol/kg administered intranasally; type: ADME; conditions: inhaled or intranasal; how it was run: as §1
[6] = Tmax in BALB/cAnNCrlCrlj mouse plasma at 0.5 umol/kg administered intranasally; type: ADME, cell-free; conditions: inhaled or intranasal; how it was run: as §1
[7] = Elimination half life in BALB/cAnNCrlCrlj mouse epithelial lining fluid at 0.5 umol/kg administered intranasally; type: ADME, tissue-based; how it was run: as §1
Lung [8] = assay: (§2) Elimination half life in BALB/cAnNCrlCrlj mouse lung at 0.5 umol/kg administered intranasally; type: ADME, tissue-based; conditions: in vivo, inhaled_or_intranasal; how it was run: as §1
[9] = Elimination half life in BALB/cAnNCrlCrlj mouse plasma at 0.5 umol/kg administered intranasally; type: ADME, cell-free; conditions: inhaled or intranasal, read-out: beta t1/2 (converted); how it was run: as §1
[10] = AUClast in BALB/cAnNCrlCrlj mouse epithelial lining fluid at 0.5 umol/kg administered intranasally; type: ADME, tissue-based; parameters: dose 0.5 umol/kg, route nasal, time 0 - last; conditions: inhaled or intranasal; how it was run: as §1
Lung [11] = assay: AUClast in BALB/cAnNCrlCrlj mouse lung at 0.5 umol/kg administered intranasally; type: ADME; conditions: in vivo, inhaled_or_intranasal; how it was run: as §1
[12] = AUClast in BALB/cAnNCrlCrlj mouse plasma at 0.5 umol/kg administered intranasally; type: ADME, cell-free; parameters: dose 0.5 umol/kg, time 0 - last, route nasal; conditions: inhaled or intranasal; how it was run: as §1
[13] = Drug uptake in BALB/cAnNCrlCrlj mouse epithelial lining fluid at 0.5 umol/kg administered intranasally measured at 4 hrs by LC-MS/MS analysis; type: ADME, tissue-based; conditions: inhaled or intranasal, read-out: Drug uptake
How it was run: (§3)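 Female BALB/c mice were dosed intranasally at 0.5 μmol/kg (2.5 ml/kg), N=3–4 per time point. At each sampling time, blood was taken by cardiac puncture, BAL was done with 3 × 1 ml PBS, and lungs were homogenized in 50% acetonitrile. LO and laninamivir were quantified by LC-MS/MS, calibrated over 1–100 ng/ml and 0.5–100 ng/ml respectively. ELF concentration was calculated as CBAL × (urea in plasma / urea in BAL).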

[14] = Drug uptake in primary cultured BALB/c mouse airway epithelial cells at 50 uM measured up to 90 mins by LC-MS/MS analysis; type: ADME, cell-based; conditions: epithelial cell
How it was run: (§4)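 Primary airway epithelial cells from BALB/c mice were obtained by collagenase digestion and negative immunomagnetic selection, then grown to confluence on collagen I. Cells were pre-incubated 30 min in serum-free F-12K. For the time course they were exposed to 50 μM LO for up to 120 min; for concentration dependence, to 10–1000 μM LO for 60 min, at 37°C. After ice-cold PBS washes and Triton lysis, intracellular LO and laninamivir were measured by LC-MS/MS and normalized to Lowry protein, in triplicate.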

[15] = Prodrug activation in primary cultured BALB/c mouse airway epithelial cells assessed as formation of laninamivir at 50 uM measured up to 60 to 90 mins by LC-MS/MS analysis; type: cell-based; conditions: epithelial cell; how it was run: as §4
[16] = Prodrug activation in primary cultured BALB/c mouse airway epithelial cells assessed as formation of laninamivir measured at 60 mins by LC-MS/MS analysis; type: cell-based; conditions: epithelial cell, 1 h; how it was run: as §4
[17] = Prodrug activation in primary cultured BALB/c mouse airway epithelial cells assessed as formation of laninamivir measured at 50 uM measured at 24 hrs by LC-MS/MS analysis; type: cell-based; conditions: epithelial cell
How it was run: (§5)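 Confluent primary BALB/c airway epithelial cells were loaded with 50 μM LO for 60 min and then washed. They were then incubated in drug-free medium at 37°C for up to 24 h, with the medium fully replaced at each sampling point. Cells were washed with ice-cold PBS and lysed. LO and laninamivir in medium and cells were measured by LC-MS/MS and normalized to Lowry protein, in triplicate. Release and hydrolysis rate constants were obtained by first-order compartmental modelling.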

[18] = Lipophilicity, log D of the compound at pH 7.4; type: physicochemical; conditions: buffer
[19] = Aqueous solubility of the compound; type: physicochemical; conditions: buffer
[20] = Cmax in BALB/cAnNCrlCrlj mouse epithelial lining fluid treated with laninamivir octanoate at 0.5 umol/kg administered intranasally; type: ADME; parameters: dose 0.5 umol/kg, route nasal; conditions: inhaled or intranasal; how it was run: as §1
Lung [21] = assay: Cmax in BALB/cAnNCrlCrlj mouse lung treated with laninamivir octanoate at 0.5 umol/kg administered intranasally; type: ADME; parameters: dose 0.5 umol/kg, route nasal; conditions: in vivo, inhaled_or_intranasal; how it was run: as §1
[22] = Elimination half life in BALB/cAnNCrlCrlj mouse epithelial lining fluid treated with laninamivir octanoate at 0.5 umol/kg administered intranasally; type: ADME; conditions: inhaled or intranasal, read-out: beta t1/2 (converted); how it was run: as §1
[23] = Cmax in BALB/cAnNCrlCrlj mouse plasma treated with laninamivir octanoate at 0.5 umol/kg administered intranasally; type: ADME, cell-free; parameters: dose 0.5 umol/kg, route nasal; conditions: inhaled or intranasal; how it was run: as §1
[24] = Tmax in BALB/cAnNCrlCrlj mouse epithelial lining fluid treated with laninamivir octanoate at 0.5 umol/kg administered intranasally; type: ADME, tissue-based; conditions: inhaled or intranasal; how it was run: as §1
[25] = Tmax in BALB/cAnNCrlCrlj mouse lung treated with laninamivir octanoate at 0.5 umol/kg administered intranasally; type: ADME; conditions: inhaled or intranasal; how it was run: as §1
[26] = Tmax in BALB/cAnNCrlCrlj mouse plasma treated with laninamivir octanoate at 0.5 umol/kg administered intranasally; type: ADME, cell-free; conditions: inhaled or intranasal; how it was run: as §1
[27] = as §2; type: ADME, tissue-based; conditions: BALB/cAnNCrlCrlj, lung, inhaled or intranasal, 0.5 umol/kg, read-out: beta t1/2 (converted); how it was run: as §1
[28] = Elimination half life in BALB/cAnNCrlCrlj mouse lung treated with laninamivir octanoate at 0.5 umol/kg administered intranasally; type: ADME, tissue-based; conditions: inhaled or intranasal, read-out: beta t1/2 (converted); how it was run: as §1
[29] = Elimination half life in BALB/cAnNCrlCrlj mouse plasma treated with laninamivir octanoate at 0.5 umol/kg administered intranasally; type: ADME, cell-free; conditions: inhaled or intranasal, read-out: beta t1/2 (converted); how it was run: as §1
[30] = AUClast in BALB/cAnNCrlCrlj mouse epithelial lining fluid treated with laninamivir octanoate at 0.5 umol/kg administered intranasally; type: ADME, tissue-based; parameters: dose 0.5 umol/kg, time 0 - last, route nasal; conditions: inhaled or intranasal; how it was run: as §1
Lung [31] = assay: AUClast in BALB/cAnNCrlCrlj mouse lung treated with laninamivir octanoate at 0.5 umol/kg administered intranasally; type: ADME; conditions: in vivo, inhaled_or_intranasal; how it was run: as §1
[32] = AUClast in BALB/cAnNCrlCrlj mouse plasma treated with laninamivir octanoate at 0.5 umol/kg administered intranasally; type: ADME, cell-free; parameters: dose 0.5 umol/kg, time 0 - last, route nasal; conditions: inhaled or intranasal; how it was run: as §1
[33] = Drug uptake in BALB/cAnNCrlCrlj mouse epithelial lining fluid treated with laninamivir octanoate at 0.5 umol/kg administered intranasally measured at 4 hrs by LC-MS/MS analysis; type: ADME; conditions: inhaled or intranasal, read-out: Drug uptake; how it was run: as §3
Plasma = assay: Drug uptake in BALB/cAnNCrlCrlj mouse plasma at 0.5 umol/kg administered intranasally measured after 8 hrs by LC-MS/MS analysis; type: ADME, cell-free; conditions: inhaled_or_intranasal; how it was run: as §3
[34] = Drug level in primary cultured BALB/c mouse airway epithelial cells treated with laninamivir octanoate at 50 uM measured up 60 to 90 mins by LC-MS/MS analysis; type: ADME, cell-based; conditions: epithelial cell; how it was run: as §4
[35] = Drug level in primary cultured BALB/c mouse airway epithelial cells treated with laninamivir octanoate at 50 uM measured at 24 hrs by LC-MS/MS analysis; type: ADME, cell-based; conditions: epithelial cell; how it was run: as §5
[36] = Drug uptake in BALB/cAnNCrlCrlj mouse epithelial lining fluid treated with laninamivir octanoate at 0.5 umol/kg administered intranasally measured at 24 hrs by LC-MS/MS analysis; type: ADME, tissue-based; conditions: inhaled or intranasal, read-out: Drug uptake; how it was run: as §3
[37] = Tmax in human treated with laninamivir octanoate at 40 mg administered intranasally; type: ADME, organism-based; conditions: in vivo, inhaled or intranasal
[38] = Elimination half life in human treated with laninamivir octanoate administered intranasally; type: ADME, organism-based; conditions: in vivo, inhaled or intranasal, read-out: beta t1/2 (converted)
Lung [39] = assay: Drug uptake in BALB/cAnNCrlCrlj mouse lung at 0.5 umol/kg administered intranasally measured at 24 hrs by LC-MS/MS analysis; type: ADME, tissue-based; conditions: in vivo, inhaled_or_intranasal; how it was run: as §3
Lung [40] = assay: Drug concentration in BALB/cAnNCrlCrlj mouse lung treated with laninamivir octanoate at 0.5 umol/kg administered intranasally measured at 24 hrs; conditions: in vivo, inhaled_or_intranasal

Cmax [1]: 20400 nM
Cmax (Lung [2]): 1760 pmol/g
Cmax [3]: 242 nM
Tmax [4]: 1.98 min
Tmax [5]: 0.5 h
Tmax [6]: 0.5 h
beta t1/2 ([7]; in vivo, inhaled_or_intranasal): 1.1 h
beta t1/2 (Lung [8]): 1.3 h
half-life [9]: 0.6 h
AUC(0-t) [10]: 23.6 µM·h
AUClast (Lung [11]): 4480 pmol·h/g
AUC(0-t) [12]: 0.323 µM·h
concentration at 4 h [13]: 348 nM
Drug uptake [14]: Active
Drug metabolism [15]: metabolite_detected
Drug metabolism [16]: Dose-dependent effect
Drug metabolism [17]: metabolite_detected
logD [18]: -0.01
solubility [19]: 1270 µM (≈ 600 µg/mL)
Compound: CCCCCCCC(=O)OC[C@@H](O)[C@@H](OC)[C@@H]1OC(C(=O)O)=C[C@H](NC(=N)N)[C@H]1NC(C)=O [LANINAMIVIR OCTANOATE]

Cmax [1]: 19900 nM
Cmax [20]: 1520 nM
Cmax (Lung [2]): 1020 pmol/g
Cmax (Lung [21]): 4350 pmol/g
half-life [22]: 25.1 h
Cmax [3]: 478 nM
Cmax [23]: 181 nM
Tmax [4]: 1.98 min
Tmax [24]: 1 h
Tmax [5]: 0.25 h
Tmax [25]: 6 h
Tmax [6]: 0.5 h
Tmax [26]: 1 h
half-life ([7]; BALB/cAnNCrlCrlj, epithelial lining fluid, inhaled or intranasal, 0.5 umol/kg, read-out: beta t1/2 (converted)): 25.4 h
half-life [27]: 25 h
half-life [28]: 30.9 h
half-life [29]: 13.1 h
AUC(0-t) [10]: 19.6 µM·h
AUC(0-t) [30]: 26.5 µM·h
AUClast (Lung [11]): 9890 pmol·h/g
AUClast (Lung [31]): 75800 pmol·h/g
AUC(0-t) [12]: 0.782 µM·h
AUC(0-t) [32]: 0.445 µM·h
concentration at 4 h [13]: 51.3 nM
concentration at 4 h [33]: 1150 nM
Drug uptake (Plasma): Not Active
Drug metabolism [34]: metabolite_detected
Drug metabolism [35]: metabolite_detected
logD [18]: -2.18
concentration at 24 h [36]: 842 nM
Tmax [37]: 4 h
half-life [38]: 72 h
Drug uptake (Lung [39]): 282 pmol/g
concentration at 24 h (Lung [40]): 2680 pmol/g
Compound: CO[C@@H]([C@@H]1OC(C(=O)O)=C[C@H](NC(=N)N)[C@H]1NC(C)=O)[C@H](O)CO [LANINAMIVIR]
